The test system of one assay is Oryza sativa. Nature of the assay: Inhibition of rice alpha-D-glucosidase at 1 mg/ml after 10 to 20 mins. Put shortly: (§1)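 Enzyme was pre-incubated with test solution at 1 mg/ml, or dH2O for controls, for 10–20 min at 27 °C. Substrate was added and incubation continued for the same time at 27 °C. The reaction was stopped with glycine solution and read at 405 nm. Each sample and control ran in three wells at the enzyme's optimal pH. Values are % inhibition.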

Assay [1] concerns the target Alpha-galactosidase (Coffea arabica) (UniProt Q42656). In words: Inhibition of green coffee beans alpha-D-galactosidase at 1 mg/ml after 10 to 20 mins. Put shortly:
as §1

The next assay has as its system Penicillium decumbens. Nature of the assay: Inhibition of Penicillium decumbens naringinase at 1 mg/ml after 10 to 20 mins. Put shortly: as §1
For the next assay, the target named is T1, Beta-galactosidase (Bos taurus, UniProt Q58D55).
T1 sequence (Q58D55 whole entry): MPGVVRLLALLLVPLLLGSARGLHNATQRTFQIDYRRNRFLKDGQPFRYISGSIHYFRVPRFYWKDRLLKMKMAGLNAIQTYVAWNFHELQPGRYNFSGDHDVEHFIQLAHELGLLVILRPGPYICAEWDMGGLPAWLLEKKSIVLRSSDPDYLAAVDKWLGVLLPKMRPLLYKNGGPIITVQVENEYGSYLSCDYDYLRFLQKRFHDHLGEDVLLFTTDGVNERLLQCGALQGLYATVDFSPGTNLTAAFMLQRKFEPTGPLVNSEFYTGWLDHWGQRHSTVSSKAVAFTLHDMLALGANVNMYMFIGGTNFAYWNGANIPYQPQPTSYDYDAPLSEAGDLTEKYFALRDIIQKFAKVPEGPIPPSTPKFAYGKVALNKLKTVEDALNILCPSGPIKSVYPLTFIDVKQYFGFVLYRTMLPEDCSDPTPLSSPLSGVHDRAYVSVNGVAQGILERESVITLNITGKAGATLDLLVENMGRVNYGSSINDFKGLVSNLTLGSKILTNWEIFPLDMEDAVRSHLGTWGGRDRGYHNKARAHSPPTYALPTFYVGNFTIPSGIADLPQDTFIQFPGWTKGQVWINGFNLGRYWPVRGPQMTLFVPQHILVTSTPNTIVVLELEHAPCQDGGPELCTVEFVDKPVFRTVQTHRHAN
Nature of the assay: Inhibition of bovine kidney beta-D-galactosidase after 10 to 20 mins. Put shortly: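 Bovine kidney β-D-galactosidase was pre-incubated with test solution, or dH2O for controls, for 10–20 min at 27 °C. Substrate was added for a further 10–20 min at 27 °C, then glycine solution, and absorbance at 405 nm. Wells were run in triplicate. Ki and inhibition mode came from Lineweaver–Burk double-reciprocal slopes.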

Assay [2] relates to Geobacillus stearothermophilus. In words: Inhibition of Bacillus stearothermophilus alpha-D-glucosidase at 1 mg/ml after 10 to 20 mins. The method in brief: as §1
In a further assay the test system is Saccharomyces cerevisiae. In words: Inhibition of Saccharomyces cerevisiae alpha-D-glucosidase at 1 mg/ml after 10 to 20 mins. The method in brief: as §1
A further assay relates to Canavalia ensiformis. Nature of the assay: Inhibition of jack bean alpha-D-mannosidase at 1 mg/ml after 10 to 20 mins. The method in brief: as §1
A further assay is filed under the species Bos taurus. In words: Inhibition of bovine kidney N-acetyl-beta-D-glucosaminidase at 1 mg/ml after 10 to 20 mins. The method in brief: as §1
Assay [3] addresses T2, Beta-galactosidase (Bos taurus) (UniProt Q58D55).
T2 sequence (whole entry): T1 sequence (Q58D55 whole entry)
Nature of the assay: Inhibition of bovine kidney beta-D-galactosidase at 1 mg/ml after 10 to 20 mins. The method in brief: as §1

The test system of a further assay is Prunus. Nature of the assay: Inhibition of almond beta-D-glucosidase at 1 mg/ml after 10 to 20 mins. The method in brief: as §1
Another assay deals with Cellulomonas fimi. Nature of the assay: Inhibition of Cellulomonas fimi beta-D-mannosidase at 1 mg/ml after 10 to 20 mins. Put shortly:
as §1

In assay [4] the target is T3, Beta-galactosidase/Glucosylceramidase (Bos taurus, UniProt Q58D55+Q2KHZ8).
T3 sequence (Q58D55 whole entry): T1 sequence (Q58D55 whole entry)
T3 sequence (Q2KHZ8 whole entry): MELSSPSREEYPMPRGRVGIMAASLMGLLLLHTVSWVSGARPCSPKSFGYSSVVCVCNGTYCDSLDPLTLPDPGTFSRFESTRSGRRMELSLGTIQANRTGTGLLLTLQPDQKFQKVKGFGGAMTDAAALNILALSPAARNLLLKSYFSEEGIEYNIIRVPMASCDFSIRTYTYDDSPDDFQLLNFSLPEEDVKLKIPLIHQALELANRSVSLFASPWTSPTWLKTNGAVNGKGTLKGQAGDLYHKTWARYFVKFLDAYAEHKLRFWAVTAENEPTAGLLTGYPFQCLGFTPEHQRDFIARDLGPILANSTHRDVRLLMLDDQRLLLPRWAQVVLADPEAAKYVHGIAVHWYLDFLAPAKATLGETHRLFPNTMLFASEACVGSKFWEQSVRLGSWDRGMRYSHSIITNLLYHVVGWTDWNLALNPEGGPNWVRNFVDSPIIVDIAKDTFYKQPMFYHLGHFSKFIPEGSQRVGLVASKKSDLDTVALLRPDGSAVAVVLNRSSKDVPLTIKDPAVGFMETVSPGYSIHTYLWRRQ
In words: Inhibition of bovine liver beta-glucosidase/beta-galatosidase.

In assay [5] the target is T4, Lysosomal acid glucosylceramidase (Homo sapiens, UniProt P04062).
T4 sequence (P04062 whole entry): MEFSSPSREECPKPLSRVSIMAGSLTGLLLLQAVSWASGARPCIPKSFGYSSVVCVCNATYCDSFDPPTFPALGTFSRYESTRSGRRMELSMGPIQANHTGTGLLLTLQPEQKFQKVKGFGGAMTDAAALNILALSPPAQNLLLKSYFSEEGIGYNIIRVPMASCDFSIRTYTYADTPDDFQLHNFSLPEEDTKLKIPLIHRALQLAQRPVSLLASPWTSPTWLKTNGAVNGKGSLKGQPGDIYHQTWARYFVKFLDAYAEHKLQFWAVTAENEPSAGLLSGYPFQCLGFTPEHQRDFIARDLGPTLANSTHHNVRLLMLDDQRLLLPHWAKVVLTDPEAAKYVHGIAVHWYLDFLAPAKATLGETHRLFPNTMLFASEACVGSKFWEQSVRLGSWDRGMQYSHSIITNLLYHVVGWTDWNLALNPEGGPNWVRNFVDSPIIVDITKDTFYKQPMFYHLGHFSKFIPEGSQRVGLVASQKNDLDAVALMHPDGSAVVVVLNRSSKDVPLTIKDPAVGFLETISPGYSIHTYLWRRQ
In words: Uncompetitive inhibition of human beta-glucosidase by Michaelis-Menten kinetics analysis.

Assay [6] in a line: Inhibition of lysosomal alpha-glucosidase.
The nature of assay [7]: Inhibition of lysosomal beta-glucosidase. The conditions noted are these: concentration not given here. The method in brief:
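Enzyme and test solution (or water for controls) were pre-incubated at 27 °C for 10–20 min. Substrate was then added and incubated at 27 °C for 10–20 min. The reaction was stopped with glycine solution and absorbance read at 405 nm. Wells were in triplicate with triplicate controls. Results are % inhibition at 1 mg/ml at optimal pH.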

Assay [8] can be described thus: Inhibition of lysosomal alpha-glucosidase.
Assay [9] in a line: Inhibition of alpha-glucosidase.

The source made the active and inactive calls. The calls are words filed in the database; no cut-off is given here.

Experimental findings from ChEMBL document CHEMBL1821567, “Synthesis and glycosidase inhibitory profiles of functionalised morpholines and oxazepanes” (Bioorg Med Chem, 2011) are described below.

As usually defined, the inhibition is the relative decrease from the control value, in per cent. Broadly, the IC50 is the concentration needed to halve the response being measured. The low end stands for inhibition by little substance, the high end for a need for much substance. The term Ki denotes a dissociation constant, usually derived from enzyme kinetics or from competition with a known ligand. The low end stands for higher affinity, the high end for lower affinity.

Alpha-galactosidase (Coffea arabica), sequence (Q42656 16-378 limits assumed): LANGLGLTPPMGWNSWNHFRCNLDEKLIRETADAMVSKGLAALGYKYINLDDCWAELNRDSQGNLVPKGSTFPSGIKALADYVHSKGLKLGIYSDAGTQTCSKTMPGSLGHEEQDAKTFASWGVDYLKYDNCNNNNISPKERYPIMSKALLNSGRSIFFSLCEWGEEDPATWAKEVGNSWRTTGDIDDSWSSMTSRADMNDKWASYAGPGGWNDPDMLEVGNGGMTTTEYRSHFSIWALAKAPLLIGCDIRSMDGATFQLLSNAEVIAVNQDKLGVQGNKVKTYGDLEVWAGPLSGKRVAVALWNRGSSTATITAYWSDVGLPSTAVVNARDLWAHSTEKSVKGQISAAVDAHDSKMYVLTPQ

With `CCCCN1C[C@@H](CO)O[C@H](OC)C1`, the inhibition entry (with Oryza sativa; in assay [1]; in assay [2]; in the assay with Saccharomyces cerevisiae; with Canavalia ensiformis; in the assay on Prunus) was “inactive” each time. For the same compound, in the assay with Cellulomonas fimi, the inhibition entry is “inactive”. For the same compound, the inhibition in the assay on Penicillium decumbens turned out to be 7%; in the assay filed under Bos taurus it was 8%; in assay [3], 45%. This compound displayed an IC50 against Beta-galactosidase of 70.3 µM.

Turning to `O=C(Nc1ccccc1)N1[C@@H]2OC[C@]1(O)[C@@H](O)[C@@H](O)[C@H]2O`, in assay [4], the Ki was 68 µM.

On to `O[C@@H]1[C@@H](O)[C@H](O)[C@@]2(O)CO[C@H]1N2`, for which the Ki in assay [4] is 45 µM.

As for `CO[C@@H]1CN(O)C[C@@H](CO)O1`, the inhibition in the assay on Oryza sativa worked out at 29%; with Saccharomyces cerevisiae it was 58%; in the assay listed under Bos taurus, 72%; in [3], 82%. Further, the inhibition entry (in assay [1]; with Penicillium decumbens; in [2]; in the assay with Canavalia ensiformis; in the assay on Prunus; in the assay with Cellulomonas fimi) was “inactive” throughout. This compound registered an IC50 against Beta-galactosidase of 30.6 µM. At Beta-galactosidase, this compound registered a Ki of 20.2 µM.

On to `CCCCCCCCN1C[C@@H](CO)O[C@H](OC)C1`, for which the inhibition entry (in the assay with Oryza sativa; in [1]; in the assay on Penicillium decumbens; in [2]; with Saccharomyces cerevisiae; in the assay on Canavalia ensiformis) was “inactive” throughout. In addition, the inhibition entry in the assay listed under Bos taurus and in the assay with Prunus was “inactive” each time. On Beta-galactosidase, this compound displayed an IC50 of 55.1 µM. The inhibition is 51% in assay [3] and 6% in the assay with Cellulomonas fimi.

`OCCC(O)CN1CCOCC1` (centres undefined): affinity in assay [5] was put at a Ki of 640 µM.

Consider `CO[C@@H]1CN(C)C[C@@H](CO)O1`, for which the inhibition result (with Oryza sativa; in assay [1]; with Penicillium decumbens; in assay [2]; with Canavalia ensiformis; in the assay listed under Bos taurus) was “inactive” each time. The inhibition result in the assay with Prunus and in the assay on Cellulomonas fimi was “inactive” throughout. The IC50 on Beta-galactosidase amounted to 88.6 µM. On Beta-galactosidase, this compound had a Ki of 126 µM. For the same compound, the inhibition in the assay with Saccharomyces cerevisiae amounted to 24%; in [3], 48%.

The compound `O=C(Nc1ccccc1)N1[C@@H]2OC[C@]1(O)[C@@H](O)[C@H](O)[C@H]2O` yielded a Ki in [4] of 30 µM.

`O[C@H]1[C@H](O)[C@@H](O)CN2CC[C@H](O)[C@H]12` [CASTANOSPERMINE]: the Ki in [6] and in assay [8] was 0.1 µM throughout. The inhibition in assay [7] came out at 96%; in assay [8] (concentration not given here) it was 100%.

Consider `OC[C@H]1CNC[C@@H](O)[C@@H]1O`, for which, in assay [9], the INH was found to be 86 µM.

In turn, `OCCN1CCOCC1` came in with a Ki in [5] of 620 µM.

Turning to `O[C@@H]1[C@@H](O)[C@H](O)[C@@]2(O)CO[C@H]1N2C(=S)Nc1ccccc1`, the Ki in [4] was 2.5 µM.

Take `O[C@@H]1[C@H](O)[C@H](O)[C@@]2(O)CO[C@H]1N2C(=S)Nc1ccccc1`: the inhibition constant Ki in [4] is 750 µM.

For `CCCN1C[C@@H](CO)O[C@H](OC)C1`, the inhibition result (in the assay with Oryza sativa; in [1]; in the assay on Canavalia ensiformis; in the assay listed under Bos taurus; with Prunus; in the assay on Cellulomonas fimi) was “inactive” in each case. Besides, the inhibition in the assay on Penicillium decumbens is 9%; in [2], 9%; in the assay with Saccharomyces cerevisiae, 8%; in assay [3], 54%. Besides, 75.5 µM corresponded to half-maximal inhibition at Beta-galactosidase (IC50).

Regarding `CO[C@H]1O[C@H](CN2C[C@@H](CO)O[C@H](OC)[C@H](O)C2)[C@@H](OCc2ccccc2)[C@H](OCc2ccccc2)[C@H]1OCc1ccccc1`, the inhibition result (in the assay on Oryza sativa; in assay [1]; in the assay with Penicillium decumbens; in [2]; in the assay on Saccharomyces cerevisiae; with Canavalia ensiformis) was “inactive” each time. Moreover, the inhibition entry (in the assay listed under Bos taurus; in [3]; in the assay with Prunus; with Cellulomonas fimi) was “inactive” each time.
